Compound activity deposited in PubChem by The Scripps Research Institute Molecular Screening Center.
Rows were chosen to be rich in hits. Some 1.8% of all compounds tested hit in one or more screens of this group.
CHRM4 PAM = CHRM4 positive allosteric modulation; CHO-K1 hM4/Gqi5, Fluo-8 calcium fluorescence, ACh EC20; 0% = ACh EC20, 100% = maximal ACh; 360,000 compounds, 0.4% hits; activation, % at 3 µM; P08173;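 active means activation above its plate's cutoff, the mean activation of sample wells plus 3 SD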
Target sequence (P08173 whole entry, looked up): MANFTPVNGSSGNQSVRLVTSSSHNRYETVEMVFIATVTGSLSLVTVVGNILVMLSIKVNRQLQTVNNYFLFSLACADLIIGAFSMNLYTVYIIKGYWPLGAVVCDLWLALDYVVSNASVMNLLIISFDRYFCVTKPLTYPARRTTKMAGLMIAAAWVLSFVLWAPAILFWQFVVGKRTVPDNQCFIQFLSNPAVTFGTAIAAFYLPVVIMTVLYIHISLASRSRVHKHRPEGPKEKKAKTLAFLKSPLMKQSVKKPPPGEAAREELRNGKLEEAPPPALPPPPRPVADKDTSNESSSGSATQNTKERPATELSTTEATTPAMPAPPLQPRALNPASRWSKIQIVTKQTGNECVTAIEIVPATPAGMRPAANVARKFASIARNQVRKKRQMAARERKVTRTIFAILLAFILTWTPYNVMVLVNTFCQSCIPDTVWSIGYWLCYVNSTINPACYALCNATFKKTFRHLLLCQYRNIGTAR
M5 antag = CHRM5 antagonism in calcium assay; P08912; CHO-hM5 cells, Fluo-8 calcium fluorescence, ACh EC80; 360,000 compounds, 0.59% hits; inhibition, % at 3 µM; AID 624040;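 active means inhibition above a per-plate cutoff, the mean of that plate's test compounds plus 3 SD, cut at about 27% in these data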;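 further: 0% = acetylcholine EC80 with DMSO and 100% = DMSO without agonist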
M5 ag = agonists of human muscarinic M5 receptor (CHRM5); P08912; AID 624037; 360,000 compounds, 0.19% hits; activation, % at 3 µM; CHO-K1 hM5 cells, Fluo-8 calcium fluorescence; 0% DMSO wells, 100% maximal acetylcholine response;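 active means activation above the run's mean over test compounds plus 3 SD, cut at about 23% in these data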;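 further: signal is peak over basal fluorescence ratio across the kinetic read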
CHRM4 agonist = CHRM4 agonism in calcium assay; 360,000 compounds, 0.14% hits; activation, % at 3 µM; AID 624127; CHO-K1 hM4/Gqi5, Fluo-8 calcium fluorescence; vehicle 0%, full acetylcholine response 100%; P08173;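 active means activation above the run mean over all test wells plus 3 SD, cut at about 32% in these data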;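 further: peak over basal fluorescence ratio per well then scaled between controls; 0% = DMSO wells and 100% = acetylcholine at EC100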
CHRM4 antagonist = CHRM4 antagonism in calcium assay | CHO-hM4 cells, ACh EC80, Fluo-8 calcium fluorescence | 360,000 compounds, 0.73% hits | P08173 | inhibition, % at 3 µM;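 active means inhibition above its plate's cutoff, the mean inhibition of sample wells plus 3 SD, cut at about 27% in these data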;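 further: 0% = acetylcholine EC80 with DMSO and 100% = DMSO without agonist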
M5 PAM = potentiates acetylcholine response at human M5 receptor. activation, % at 3 µM. CHO-K1 hM5, Fluo-8 calcium, ACh EC20 PAM; 0% = ACh EC20, 100% = ACh EC100. AID 624038. 360,000 compounds, 0.3% hits. P08912;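 active means activation above the run cutoff, the mean activation of all test compounds plus 3 SD, cut at about 18% in these data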
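System: CHO-K1 hM5 cells. Reagent: acetylcholine, EC20 level. Compound dosing: single dose, 3 µM nominal final test concentration. Timing: Post-acetylcholine fluorescence recording 140 s. Detection: Fluo-8 calcium fluorescence. Read-out: % activation, ACh-normalized. Benchmarks: ACh EC20 and EC100 wells. Repeats: singlicate, one well per test compound.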
Starred values were filed as active, the others as inactive; + = active, no number; ! = not confirmed by another sample.

SMILES	CHRM4 PAM	M5 antag	M5 ag	CHRM4 agonist	CHRM4 antagonist	M5 PAM
CCC[N+]1(CC#CCC(c2ccccc2)c2ccccc2)CCCCC1	-17.5	13.8	-5.1	1.1	27.0*	-15.2
Cc1c(P(=S)(c2ccccc2)c2ccccc2)[n+]2ccccc2n1CCc1ccccc1	-14.6	11.7	-3.8	0.6	56.0*	-7.4
CCN(CC)S(=O)(=O)c1ccc(S(=O)(=O)N2CCN(C(=O)c3ccco3)CC2)cc1	23.1	13.5	-0.4	1.2	29.4*	4.3
CC1=CC2(O)OCCN(CCO)C2=CC1=O (stereo unspecified)	9.1	28.4*	1.4	0.0	2.5	-11.6
CCN(Cc1cccs1)C(=O)CN1C(=O)NC(c2ccccc2)(c2ccccc2)C1=O	3.9	-2.5	4.7	12.4	5.7	3.6
CCN1/C(=C/c2ccc3cc(C)ccc3[n+]2CC)Sc2cc(C)ccc21	-16.6	41.7*	7.8	11.2	16.9	-21.9
CC(Sc1nnnn1C)C(=O)NC1CCCC1 (stereo unspecified)	1.5	15.7	-0.7	0.8	-2.8	-4.4
COc1ccc(S(=O)(=O)N2CCOCC2)cc1NC(=O)COC(=O)CC1CC2CCC1C2 (stereo unspecified)	-3.9	10.0	16.2	5.6	5.5	-3.3
CCN(CC)c1ccc(/C=N/NC(=O)c2ccc3c(c2)OCCO3)cc1	-1.9	27.9*	-1.6	4.0	-5.5	-10.7
O=C(Nc1ccc(Br)cc1)c1ccc(F)c(S(=O)(=O)NCc2cccs2)c1	-10.1	38.0*	8.6	12.2	23.8	-18.4
O=C1c2ccccc2C(=O)N1Cc1ccco1	7.5	-4.4	-9.0	1.2	1.2	1.4
O=C(C=Cc1ccccn1)c1ccccc1	4.8	-32.3	9.4	2.4	-8.6	29.4*
COc1ccc(C/C(C)=N/NC(=O)c2cccnc2)cc1	32.7*	0.5	-2.0	1.6	-17.5	19.4*
Cc1cc(NC(=O)c2ccc(Cl)cc2Cl)no1	-1.6	11.0	-2.4	0.9	2.6	1.8
CN(C)C(=O)c1cccc(-c2cccc(-c3nc(C(=O)NCc4ccccc4)cc4c3[C@H](CCO)N(S(=O)C(C)(C)C)C4)c2)c1 (stereo partly specified)	-5.8	2.1	2.1	-0.3	-2.6	-3.8
COc1cccc(CN2CCNC(=O)C2CC(=O)NCCCN2CCCC2=O)c1 (stereo unspecified)	15.0*	-11.0	-0.6	0.2	-4.6	7.2
COCCN(C(=O)COC(=O)c1cc(C)oc1C)c1c(N)n(Cc2ccccc2)c(=O)[nH]c1=O	0.3	7.1	1.9	-0.1	-0.7	-2.7
Cc1ccc(CNC(=O)CSc2nnc(CNC(=O)c3ccccc3)o2)cc1	22.9*	0.2	-2.5	2.3	-5.9	0.5
C=CCn1c2c(c(=O)[nH]c1=S)CN(C(C)c1ccccc1)CN2 (stereo unspecified)	-0.8	4.2	-2.9	1.4	1.1	1.2
Cc1nc2ccccc2c(=O)n1NC(=O)c1cccc(Cl)c1	-10.9	19.6	0.9	15.3	27.6*	-11.2
Cc1cc(C(=O)Nc2c[nH]c(=O)[nH]c2=O)ccc1[N+](=O)[O-]	6.7	-0.1	1.1	1.1	2.0	4.1
CN(c1ccccc1)S(=O)(=O)c1cccc(C(=O)NCC(=O)Nc2ccc(F)c(F)c2F)c1	-3.7	0.9	1.2	15.2	-10.2	-11.2
COc1ccc(Nc2nc(Nc3ccc(OC)cc3)nc(-n3[nH]c(=O)c(C)c3C)n2)cc1	-9.2	30.6*	-2.7	9.7	28.2*	-17.0
Cc1ccc(SCC(=O)NC(=O)NCc2ccccc2)c(C)c1	-7.3	-2.8	-6.4	-1.6	-9.7	-2.7
Fc1ccc(NC(=S)NC2CC3CCCC(C2)N3Cc2cccs2)cc1 (stereo unspecified)	-5.6	31.8*	-6.1	3.4	8.2	-13.9
SMILES	CHRM4 PAM	M5 antag	M5 ag	CHRM4 agonist	CHRM4 antagonist	M5 PAM
N#Cc1cccnc1N1CCN(C(=O)c2cccs2)CC1	0.1	0.7	0.5	1.8	7.4	-1.6
Cn1nc(C(F)(F)F)c(/C=N/OC(=O)c2ccccc2)c1SCc1ccc(Cl)cc1	-18.2	5.6	-6.9	0.1	10.4	-10.3
COc1ccc(NC(=O)COc2ccccc2Cc2ccccc2)cc1S(N)(=O)=O	-7.3	29.9*	8.9	14.8	21.1	-12.9
COc1ccc(C(=O)n2cnc3ccccc32)cc1	14.3*	-1.6	1.1	0.3	-21.1	2.9
CCC1(c2ccc(F)cc2)NC(=O)N(CC(=O)Nc2ccc(C(N)=O)cc2)C1=O (stereo unspecified)	2.3	8.8	-0.6	1.4	6.6	5.2
Cc1ccc(NCC(=O)N/N=C/c2c[nH]c3ccccc23)cc1	0.0	9.5	-2.5	2.0	-5.1	-5.2
CCCCNC(=O)C1c2ccccc2OCC(=O)N1Cc1ccc2c(c1)OCO2 (stereo unspecified)	1.4	-0.8	-0.2	1.3	-3.0	0.2
CC(=O)c1sc(Nc2ccc(Oc3ccccc3)cc2)nc1C	-15.2	19.1	-5.0	7.1	33.6*	-20.1
COC(=O)c1ccccc1NC(=O)CSc1nc(O)c(-c2ccccc2)c(=O)[nH]1	3.5	4.3	-2.2	-0.1	-5.0	3.0
COc1ccc(NC(=O)CSc2nnc(NC(=O)c3ccc(S(=O)(=O)N4CCOCC4)cc3)s2)cc1	5.1	15.5	7.4	0.8	22.9	23.0*
COc1ccc2c(c1)OC[C@H]1[C@H]2N2C(=O)c3cc(OC)ccc3NC(=O)[C@@]2(C)[C@H]1c1ccccc1	-6.0	4.3	-0.3	-0.2	26.5*	-9.9
COc1ccc([C@H]2CC(=O)C=C(c3ccc(CNC(=O)OC(C)(C)C)cc3)C2)cc1	-13.7	26.6	1.7	25.2	27.6*	-39.3
CCC(C(=O)Nc1cccnc1)n1c(=O)[nH]c2ccccc2c1=O (stereo unspecified)	3.9	-0.7	-5.1	1.7	4.5	4.0
CCOc1ccc(-c2nc(CSCC(=O)N3CCN(c4cccc(OC)c4)CC3)c(C)o2)cc1	-11.4	27.2*	7.0	20.4	2.8	-19.9
Cc1nc2nc(SCC(=O)NCCCN3CCCC(C)C3)nn2c(C)c1Cc1ccccc1Cl (stereo unspecified)	-12.1	19.6	-10.2	0.4	31.3*	-16.5
CCOc1ccc(NC(=O)Cn2sc3nc(C)cc(C)c3c2=O)cc1	-30.1	4.5	5.8	18.0	54.5*	-5.6
O=C1C2C3C=CC(C3)C2C(=O)N1c1ccc(N2CCN(c3ccccn3)CC2)c([N+](=O)[O-])c1 (stereo unspecified)	-40.9	24.4	10.0	15.8	21.1	-32.2
COC(=O)c1ccccc1-c1c2ccc(=N)cc-2oc2cc(N)ccc12	-20.4	101.3*	+	+	101.5*	-45.6
COc1ccc(NC(=O)C(=O)NCCCO)cc1Cl	5.2	4.4	0.7	4.9	-4.7	-4.4
Cc1ccc(NC(=O)c2snc3ccc(Cl)cc23)cc1C	9.3	31.3*	-6.8	1.7	-2.9	-12.5
